Experimental data from ChEMBL document CHEMBL4373711, “Development of 3,5-Dinitrophenyl-Containing 1,2,4-Triazoles and Their Trifluoromethyl Analogues as Highly Efficient Antitubercular Agents Inhibiting Decaprenylphosphoryl-β-d-ribofuranose 2'-Oxidase” (J Med Chem, 2019).
≈ marks a conversion by molar mass, not a printed value. Calls of active or inactive are those of the source. No cut-off for these calls is given here.

Columns and labels:
Mycobacterium kansasii [1] = assay: Antimycobacterial activity against Mycobacterium kansasii 6509/96 after 7 days; assay type: functional; conditions: 6509/96, 168 h
In short: (§1)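 Microdilution in Šula's semisynthetic medium; compounds in DMSO at 32–0.03 µM. Inoculum from 1.0 McFarland suspension diluted 10-4. […] Isoniazid and rifampicin as reference drugs.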

Mycobacterium kansasii [2] = assay: Antimycobacterial activity against Mycobacterium kansasii 6509/96 after 14 days; assay type: functional; conditions: 6509/96, 336 h; in short: as §1
Mycobacterium kansasii [3] = assay: Antimycobacterial activity against Mycobacterium kansasii 6509/96 after 21 days; assay type: functional; conditions: 6509/96, 504 h; in short: as §1
Enterococcus faecalis = assay: Antibacterial activity against Enterococcus faecalis ATCC 29212 CCM 4224 at highest concentration measured after 24 to 48 hrs by alamar blue dye based broth microdilution assay; assay type: functional, organism-based
Aspergillus fumigatus = assay: Antifungal activity against Aspergillus fumigatus ATCC 204305 at highest concentration measured after 24 to 48 hrs by alamar blue dye based broth microdilution assay; assay type: functional, organism-based
HepG2 = assay: Cytotoxicity against human HepG2 cells assessed as reduction in cell viability after 48 hrs by CellTiter 96 aqueous one solution assay; assay type: cell-based; conditions: HepG2, 48 h
[4] = Cytotoxicity against human HepG2 cells assessed as cell viability at 30 uM after 48 hrs by CellTiter 96 aqueous one solution assay relative to control; assay type: cell-based; conditions: read-out: Activity
In short: (§2)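 HepG2 (DMEM, 10% FBS, 1 mM pyruvate) or A431 (DMEM, 10% FBS) seeded 10,000 cells/well, 24 h at 37 °C, 5% CO2, then 30 µM compound for 48 h. MTS reagent 60 min, absorbance 490 nm, background subtracted; 0.1% DMSO vehicle = 100%, 10% SDS = 0% viability.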

A-431 = assay: Cytotoxicity against human A431 cells assessed as reduction in cell viability after 48 hrs by CellTiter 96 aqueous one solution assay; assay type: cell-based; conditions: A-431, 48 h
[5] = Cytotoxicity against human A431 cells assessed as cell viability at 30 uM after 48 hrs by CellTiter 96 aqueous one solution assay relative to control; assay type: cell-based, A-431; conditions: read-out: Activity; in short: as §2
[6] = Selectivity index, ratio of IC50 for human A431 cells to MIC>99 for antimycobacterial activity against Mycobacterium tuberculosis H37Rv CNCTC My 331/88 after 14 days; assay type: toxicity; conditions: read-out: Selectivity Index
[7] = Selectivity index, ratio of IC50 for human A431 cells to MIC>99 for antimycobacterial activity against Mycobacterium tuberculosis H37Rv CNCTC My 331/88 after 21 days; assay type: toxicity; conditions: read-out: Selectivity Index
[8] = Selectivity index, ratio of IC50 for human A431 cells to MIC>99 for antimycobacterial activity against Mycobacterium kansasii 6509/96 after 7 days; assay type: toxicity; conditions: read-out: Selectivity Index
[9] = Selectivity index, ratio of IC50 for human A431 cells to MIC>99 for antimycobacterial activity against Mycobacterium kansasii 6509/96 after 14 days; assay type: toxicity; conditions: read-out: Selectivity Index
[10] = Selectivity index, ratio of IC50 for human A431 cells to MIC>99 for antimycobacterial activity against Mycobacterium kansasii 6509/96 after 21 days; assay type: toxicity; conditions: read-out: Selectivity Index
[11] = molecular target: T1, Decaprenylphosphoryl-beta-D-ribose oxidase (Mycobacterium smegmatis (strain ATCC 700084 / mc(2)155)) (UniProt A0R607); assay: Inhibition of DprE1 in Mycolicibacterium smegmatis MC2 155 lysate assessed as reduction in epimerization of P[14C]RPP to DP[14C]A at 700 uM measured after 1.5 hrs in presence of NADH by TLC-based autoradiography; assay type: subcellular
T1 sequence (whole entry): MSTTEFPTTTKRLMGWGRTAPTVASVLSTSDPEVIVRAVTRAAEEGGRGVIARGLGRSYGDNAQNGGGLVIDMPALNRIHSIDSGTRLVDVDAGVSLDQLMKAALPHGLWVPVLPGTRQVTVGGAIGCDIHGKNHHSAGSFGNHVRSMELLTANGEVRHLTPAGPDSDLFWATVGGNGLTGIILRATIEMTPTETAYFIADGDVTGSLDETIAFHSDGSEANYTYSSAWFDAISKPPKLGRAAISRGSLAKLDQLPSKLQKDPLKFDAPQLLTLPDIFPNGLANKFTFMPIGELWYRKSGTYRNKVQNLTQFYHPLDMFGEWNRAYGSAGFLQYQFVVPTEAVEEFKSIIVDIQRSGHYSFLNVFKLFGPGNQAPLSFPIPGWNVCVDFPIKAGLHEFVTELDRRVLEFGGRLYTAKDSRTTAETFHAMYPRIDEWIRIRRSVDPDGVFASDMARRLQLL
In short: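 Cell-free DPA synthesis used a membrane/cell-envelope fraction (430 µg), spun at 100 000 × g, from sonicated M. smegmatis mc2155. The fraction was incubated 1.5 h with 15,000 dpm P[14C]RPP and NADH. BTZ was used at 70 µM and test compounds at 700 µM final, both added from DMSO stocks. Lipids were extracted, 25% was resolved by TLC, and autoradiography ran 8 days at -80 °C.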

[12] = molecular target: T2, Decaprenylphosphoryl-beta-D-ribose oxidase (Mycobacterium tuberculosis (strain ATCC 25618 / H37Rv)) (UniProt P9WJF1); assay: Inhibition of DprE1 in Mycobacterium tuberculosis H37Rv assessed as accumulation of trehalose dimycolates at 100 times MIC measured after 24 hrs in presence of [14C]-acetate by TLC-based autoradiography
T2 sequence (whole entry): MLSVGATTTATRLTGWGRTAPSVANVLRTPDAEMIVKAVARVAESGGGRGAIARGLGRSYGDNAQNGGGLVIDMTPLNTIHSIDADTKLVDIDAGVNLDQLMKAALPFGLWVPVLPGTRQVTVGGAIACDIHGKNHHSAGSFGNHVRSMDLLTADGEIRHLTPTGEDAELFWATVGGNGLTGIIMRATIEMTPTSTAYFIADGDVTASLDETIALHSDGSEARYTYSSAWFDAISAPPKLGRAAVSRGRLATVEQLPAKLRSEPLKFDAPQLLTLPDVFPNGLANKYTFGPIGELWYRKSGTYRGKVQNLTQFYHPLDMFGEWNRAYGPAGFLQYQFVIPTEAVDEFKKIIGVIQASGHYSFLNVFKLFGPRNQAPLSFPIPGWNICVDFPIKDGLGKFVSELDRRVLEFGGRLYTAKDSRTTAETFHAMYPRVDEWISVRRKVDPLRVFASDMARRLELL
In short: (§3)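 M. tuberculosis H37Rv cultures were exposed to compound at final 10× or 100× MIC, or to DMSO, together with [14C]-acetate at 1 µCi/ml final. After 24 h, lipids were extracted in CHCl3/CH3OH (2:1) for 2 h at 65 °C and given two Folch washes. Extracts were run on TLC in CHCl3/CH3OH/H2O (20:4:0.5), then autoradiographed for 7 days at -80 °C.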

[13] = molecular target: T2, Decaprenylphosphoryl-beta-D-ribose oxidase (Mycobacterium tuberculosis (strain ATCC 25618 / H37Rv)); assay: Inhibition of DprE1 in Mycobacterium tuberculosis H37Rv assessed as accumulation of trehalose monomycolates at 100 times MIC measured after 24 hrs in presence of [14C]-acetate by TLC-based autoradiography; in short: as §3
[14] = Genotoxicity in Salmonella typhimurium TA100 at 30 uM in presence of rat liver S9 fraction by Ames test; assay type: toxicity, subcellular; conditions: salmonella enterica subsp. enterica serovar typhimurium, s9, 30 µM
In short: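 Microplate fluctuation Ames reverse-mutation test following kit instructions; TA98 detects frameshift and TA100 base-exchange mutations. Compound at 30 µM final with Aroclor-1254-induced rat liver S9 plus cofactors.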

Row | Structure (SMILES) | MIC99 (Mycobacterium kansasii [1]) [µM] | MIC99 (Mycobacterium kansasii [2]) [µM] | MIC99 (Mycobacterium kansasii [3]) [µM] | Activity (Enterococcus faecalis) | Activity (Aspergillus fumigatus) | IC50 (HepG2) [µM] | viability at 48 h, 30 µM [4] [%] | IC50 (A-431) [µM] | viability at 48 h, 30 µM [5] [%] | selectivity ratio at 336 h [6] | selectivity ratio at 504 h [7] | selectivity ratio at 168 h [8] | selectivity ratio at 336 h [9] | selectivity ratio at 504 h [10] | DprE1 inhibition (active/not active) [11] | inhibition [12] | inhibition [13] | Activity [14]
1 | O=[N+]([O-])c1cc(-c2nnc(SCc3ccccc3)n2Cc2ccccc2)cc(C(F)(F)F)c1 | 0.03 (≈ 0.0141 µg/mL) | 0.03 (≈ 0.0141 µg/mL) | 0.03 (≈ 0.0141 µg/mL) | inactive | inactive | 21.5 | 18 | 10.1 | 37 | > 100 | > 100 | > 100 | > 100 | > 100 | Active | – | – | –
2 | CCCCCCn1c(SCc2cc([N+](=O)[O-])cc([N+](=O)[O-])c2)nnc1-c1ccccc1 | 1 (≈ 0.442 µg/mL) | 2 (≈ 0.883 µg/mL) | 2 (≈ 0.883 µg/mL) | inactive | inactive | – | – | – | – | – | – | – | – | – | inactive | inactive | inactive | –
3 | O=[N+]([O-])c1cc(-c2nnc(SCc3ccccc3)n2Cc2ccccc2)cc([N+](=O)[O-])c1 | 0.03 (≈ 0.0134 µg/mL) | 0.03 (≈ 0.0134 µg/mL) | 0.03 (≈ 0.0134 µg/mL) | inactive | inactive | > 30 | 106 | > 30 | 111 | – | – | – | – | – | Active | Active | Active | Non-Toxic
4 | COc1ccc(CSc2nnc(-c3cc([N+](=O)[O-])cc(C(F)(F)F)c3)n2Cc2ccccc2)cc1 | 0.5 (≈ 0.25 µg/mL) | 1 (≈ 0.501 µg/mL) | 1 (≈ 0.501 µg/mL) | inactive | inactive | > 30 | 86 | > 30 | 74 | – | – | – | – | – | Active | – | – | –
5 | COc1ccc(Cn2c(SCc3cc([N+](=O)[O-])cc([N+](=O)[O-])c3)nnc2-c2ccccc2)cc1 | – | – | – | inactive | inactive | > 30 | 133 | > 30 | 127 | – | – | – | – | – | inactive | inactive | inactive | –
6 | COc1ccc(CSc2nnc(-c3cc([N+](=O)[O-])cc([N+](=O)[O-])c3)n2Cc2ccccc2)cc1 | 0.03 (≈ 0.0143 µg/mL) | 0.03 (≈ 0.0143 µg/mL) | 0.03 (≈ 0.0143 µg/mL) | inactive | inactive | > 30 | 104 | > 30 | 92 | – | – | – | – | – | Active | Active | Active | –
